Measurements from different studies.
Each line is one published result; the experiments were not run side by side.
Mode: inhibitor
CYP1A2: Cytochrome P450 1A2 (CYP1A2, Homo sapiens, UniProt P05177)
SLCO1B1: Solute carrier organic anion transporter family member 1B1 (SLCO1B1, Homo sapiens, UniProt Q9Y6L6)

CSc1ccccc1C(=O)NCCn1cc(C(=O)NCc2cccc(C)n2)c(=O)c2cc3c(cc21)OC(F)(F)O3
IC50 (CYP1A2; enzyme activity; human, liver microsomes; 20 min, without NADPH, with preincubation): > 100 µM

CC(=O)O[C@H]1[C@H](O[C@H]2CC[C@]34C[C@]35CC[C@]3(C)[C@@H]([C@@]6(C)CC[C@@H](C(C)(C)O)O6)[C@@H](O)C[C@@]3(C)[C@@H]5C[C@H](O[C@@H]3O[C@H](CO)[C@@H](O)[C@H](O)[C@H]3O)[C@H]4C2(C)C)OC[C@@H](OC(C)=O)[C@@H]1O
IC50 (CYP1A2; enzyme activity; human, liver microsomes): > 200 µM

CSc1ccccc1C(=O)NCCn1cc(C(=O)NCc2cccc(C)n2)c(=O)c2cc3c(cc21)OCO3
IC50 (CYP1A2; enzyme activity; human, liver microsomes; 20 min, without NADPH, with preincubation): > 100 µM

O=C(O)COc1cccc(-c2nc(Nc3ccc4[nH]ncc4c3)c3ccccc3n2)c1
IC50 (SLCO1B1; transporter uptake, radiometric): 0.39 µM

O=C(CCCCCCC(=O)Nc1ccccc1)NO
IC50 (CYP1A2; enzyme activity, fluorescence): 7.28 µM

NC/C(=C\F)COc1cccc(Cn2c(=S)[nH]c(=O)c3[nH]cnc32)c1
inhibition (SLCO1B1; transporter uptake; 30 µM): < 50%

CC[C@H](C)[C@@H]([C@@H](CC(=O)N1CCC[C@H]1[C@H](OC)[C@@H](C)C(=O)N[C@@H](Cc1ccccc1)C(=O)NCCCO)OC)N(C)C(=O)[C@@H](NC(=O)[C@H](C(C)C)N(C)C)C(C)C
Ki (Cytochrome P450 3A4 (CYP3A4, Homo sapiens, UniProt P08684); enzyme activity): 21.8 µM

CC(C)(O)[C@@H]1CC[C@](C)([C@H]2[C@@H](O)C[C@@]3(C)[C@@H]4C[C@H](O[C@@H]5O[C@H](CO)[C@@H](O)[C@H](O)[C@H]5O)[C@H]5C(C)(C)[C@@H](O[C@@H]6OC[C@@H](O)[C@H](O)[C@H]6O)CC[C@@]56C[C@@]46CC[C@]23C)O1
IC50 (CYP1A2; enzyme activity; human, liver microsomes): > 200 µM
